From PubChem BioAssay come the findings set out here.

Calls of active or inactive are those of the source.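 Rule for the calls, unless noted: active = a full or partial loss of lipid-probe fluorescence in the fish gall bladder, intestine or both, judged by eye; inactive = no fluorescence loss, or compound toxic to the fish.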

Assay [1] is described as follows: inhibitors of TNFa-induced NFkB p65 translocation, primary screen, imaging, HUVEC, MLSMR starter and 10KST1 sets (AID 438;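 active = inhibition above 20% together with a positive visual image hit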;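 note: compound added about 3h40 before a 20 min TNFalpha stimulation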;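 for inhibition: signal is the nuclear over cytoplasmic p65 intensity ratio per well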). Conditions: HUVEC TNFa-induced p65 nuclear translocation; cell count: measured here: nuclei count (cytotoxicity indicator), at 2.08 µM; inhibition: at 2 µM, stronger effect = higher value, 0% TNFa-plus-vehicle, 100% no-TNFa wells.
The nature of assay [2]: endothelial E-selectin expression blockers – imaging, HUVEC, immunofluorescence, MLSMR starter and 10KST1 sets, primary screen (AID 487;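 active = visually confirmed hit in the image check and inhibition above 20%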;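 for inhibition: signal is fraction of cell area covered by stained E-selectin grains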;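 for nuclei count: 100% = median nuclei count of all wells on the same plate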). Conditions: HUVEC TNFalpha-induced E-selectin immunofluorescence imaging, at 2 µM; inhibition: stronger effect = higher value; nuclei count: measured here: cell number, toxicity.
Assay [3] can be described thus: Primary imaging screen for DUSP6 inhibitors that restore phospho-Erk in transfected HeLa cells, chemical complementation (AID 609;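 active = compounds giving at least 50% inhibition in the cell-based MKP-3 phosphatase rescue imaging test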;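 for inhibition: phospho-Erk level distribution per well compared with pooled transfected vehicle control wells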). As to conditions: HeLa MKP-3 transfected, phospho-Erk imaging KS statistic, at 10 µM, cells stimulated with TPA for 15 min.
Assay [4] concerns the target Dual specificity protein phosphatase 6 (Homo sapiens) (UniProt Q16828). The assay is described as above. As to conditions: HeLa MKP-3 transfected, phospho-Erk imaging KS statistic; at 10 µM; stronger effect = higher value; cells stimulated with TPA for 15 min.
Assay [5] deals with Voltage-gated potassium channel subunit beta-2 (Rattus norvegicus) (UniProt P62483). Put plainly: inhibitors of rat Kvbeta2 reductase activity – biochemical, NADPH fluorescence, primary screen (AID 622;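 active = fluorescence slope higher than the sample average by over 3 SD, cut at about -0.22 in these data, passing the limit was not always enough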;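 note: slope of raw intensity against log time taken from 70 to 1610 s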). Conditions: recombinant KvBeta, 4-cyanobenzaldehyde reduction, at 10 µM, stronger effect = higher value.
Assay [6] shares this target. Put plainly: enhancers of rat Kvbeta2 NADPH turnover – biochemical, NADPH fluorescence, primary screen (AID 623;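 active = NADPH fluorescence slope more negative than the mean of all samples by about 3 SD, 99.7% confidence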;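 note: fluorescence intensity change per second fitted from 20 to 320 s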). As to conditions: Recombinant KvBeta, NADPH fluorescence decrease slope, 10 min; at 10 µM; stronger effect = lower value.
In assay [7] the target is Alpha-2C adrenergic receptor (Homo sapiens) (UniProt P18825). Put plainly: compounds altering alpha2C-coupled GIRK flux – cell-based, HEK293 alpha2C/GIRK1/2, thallium flux, primary screen (AID 624;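 active = fluorescence slope after compound addition differing from the mean of all screened samples at 99.7% confidence, in either direction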;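 note: slope of fluorescence ratio to pre-addition baseline per second over 15 to 24 s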). As to conditions: thallium flux BTC fluorescence, at 10 µM, actives lie on both sides.
The nature of assay [8]: inhibitors of larval lipid processing in zebrafish, primary screen, whole organism, PED6 fluorescence, gall bladder and intestine (AID 686).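 Note: larvae 5 to 7 days old with five fish per well; signal comes from phospholipase A2 cleavage of quenched PED6 carried via bile; overnight exposure to compound and PED6 before scoring.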 Conditions: Zebrafish larvae PED6 lipid processing, fluorescence scoring; screened at 20 µM (by protocol). In outline: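 Test system – live zebrafish larvae aged 5-7 days, whole organism · Buffer or medium – E3 fish medium · Reagent – quenched phospholipase substrate PED6, 100 nM final, ingested by larvae · Doses – 20 µM single dose · Incubation – overnight compound and PED6 incubation · Technique – visual fluorescence microscopy scoring of gall bladder, gut · Read-out basis – visual per-well fluorescence inhibition score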

Assay [9] can be described thus: loss of swimming-algae plug formation – whole organism, Chlamydomonas reinhardtii, WT vs cilia-less mutant, absorbance, 96-well, primary screen (AID 463189;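 active = inhibition at or above 50% relative to wild type and mutant plate controls; inactive = inhibition below 50%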;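 note: 0% = wild type cc124 cells in DMSO and 100% = ciliumless bld1 mutant cells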). As to conditions: Chlamydomonas reinhardtii gravitaxis, OD600 absorbance, 2 days; at 10 µM; stronger effect = higher value.
[10] abbreviates: measured here: cell density z-score.
Setting [11] is: measured here: nuclear c-Myc green intensity z-score.
Setting [12] is: measured here: nuclear pErk red intensity z-score, stronger effect = higher value.

Sequence of Voltage-gated potassium channel subunit beta-2 (Rattus norvegicus) (P62483 whole entry, looked up): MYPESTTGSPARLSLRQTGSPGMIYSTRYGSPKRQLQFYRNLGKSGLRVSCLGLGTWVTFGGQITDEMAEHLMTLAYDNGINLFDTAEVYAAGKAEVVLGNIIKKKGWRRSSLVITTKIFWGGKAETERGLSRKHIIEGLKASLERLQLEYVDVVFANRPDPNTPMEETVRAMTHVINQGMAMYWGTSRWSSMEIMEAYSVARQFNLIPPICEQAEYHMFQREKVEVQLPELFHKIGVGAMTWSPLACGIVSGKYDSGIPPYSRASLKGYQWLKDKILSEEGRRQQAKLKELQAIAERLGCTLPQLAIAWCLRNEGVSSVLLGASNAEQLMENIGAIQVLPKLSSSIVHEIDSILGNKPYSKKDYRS
Sequence of Dual specificity protein phosphatase 6 (Homo sapiens) (Q16828 whole entry, looked up): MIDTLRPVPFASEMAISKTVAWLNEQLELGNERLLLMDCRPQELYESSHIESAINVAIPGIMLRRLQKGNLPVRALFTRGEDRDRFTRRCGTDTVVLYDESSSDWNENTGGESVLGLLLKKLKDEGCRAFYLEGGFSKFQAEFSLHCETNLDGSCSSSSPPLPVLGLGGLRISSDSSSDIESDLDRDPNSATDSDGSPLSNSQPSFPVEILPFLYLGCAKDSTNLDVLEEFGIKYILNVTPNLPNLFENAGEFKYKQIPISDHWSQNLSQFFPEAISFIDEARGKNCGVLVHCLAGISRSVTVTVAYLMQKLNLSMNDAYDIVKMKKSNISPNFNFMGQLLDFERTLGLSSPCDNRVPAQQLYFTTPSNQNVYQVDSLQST
Sequence of Alpha-2C adrenergic receptor (Homo sapiens) (P18825 whole entry, looked up): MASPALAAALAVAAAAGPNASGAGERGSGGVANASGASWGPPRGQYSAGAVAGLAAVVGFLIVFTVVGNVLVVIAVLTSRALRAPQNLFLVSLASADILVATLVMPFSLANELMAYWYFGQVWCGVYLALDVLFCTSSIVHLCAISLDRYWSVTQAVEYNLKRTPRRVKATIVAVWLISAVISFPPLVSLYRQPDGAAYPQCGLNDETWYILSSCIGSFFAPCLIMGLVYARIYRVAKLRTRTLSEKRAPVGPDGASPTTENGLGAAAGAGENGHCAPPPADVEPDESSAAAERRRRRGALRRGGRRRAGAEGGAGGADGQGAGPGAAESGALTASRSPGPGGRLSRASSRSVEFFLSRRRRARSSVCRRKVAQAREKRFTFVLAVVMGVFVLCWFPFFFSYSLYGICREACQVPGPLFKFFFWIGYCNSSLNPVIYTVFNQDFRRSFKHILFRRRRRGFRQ

For `CCN(CC)C(=O)CSC1=C(C#N)C(c2cccs2)C=C(C)N1` (stereo unspecified), the cell count in [1] is 685. Besides, the inhibition is -20% (inactive) in assay [1], -137% (inactive) in [2], -10.6% (inactive) in [4] and -1.96% (inactive) in assay [9]. Also, in [2], the nuclei count turned out to be 171%. In addition, the z-score is -0.342 in assay [3] (setting [10]), -0.599 in assay [3] (setting [11]) and 1.19 in assay [3] (setting [12]). The fluorescence slope in [5] was -0.405 (inactive). In addition, the NADPH fluorescence slope in assay [6] is -4.9e-05 (inactive). In addition, in [7], the slope was 0.00539 (inactive). Besides, the outcome in assay [8] was inactive.
For `CN(C)c1nc2n(c(=O)n1)C(C#N)CS2` (stereo unspecified), in assay [1], the cell count was 364. Besides, the inhibition in assay [1] was -3.1% (inactive); in [2] it was -192% (inactive); in assay [4], 13.2% (inactive); in [9] it was -3.08% (inactive). The compound also yielded a nuclei count in [2] of 105%. In addition, the z-score in assay [3] (setting [10]) is 0.947; in [3] (setting [11]), -1.21; in assay [3] (setting [12]) it was -1.65. In addition, in assay [5], the fluorescence slope is -0.438 (inactive). Also, the NADPH fluorescence slope in assay [6] is -5.8e-06 (inactive). Further, in assay [7], the slope is 0.00693 (inactive). For the same compound, the compound was classed as inactive in [8].
Turning to `CCC1SC(N)=NC1=O` (stereo unspecified), the cell count in [1] was 522. The inhibition in [1] was -23.4% (inactive); in assay [2], -58.7% (inactive); in assay [4], -15% (inactive); in assay [9] it was 13.5% (inactive). For the same compound, the nuclei count in assay [2] turned out to be 182%. Further, the z-score is -1.82 in [3] (setting [10]), 1.35 in assay [3] (setting [11]) and 1.78 in [3] (setting [12]). For the same compound, the fluorescence slope in assay [5] is -0.405 (inactive). Further, in assay [6], the NADPH fluorescence slope was -7.4e-05 (inactive). Further, in assay [7], the slope was 0.00536 (inactive). In addition, in assay [8], the compound was classed as inactive.
In the case of `O=c1[nH]cnc2cc(-c3ccccc3)sc12`, the cell count in [1] amounted to 526. Further, the inhibition is -9.9% (inactive) in [1], -20.4% (inactive) in [2], 21% (inactive) in assay [4] and -1.84% (inactive) in assay [9]. This compound had a nuclei count in [2] of 168%. Moreover, the z-score is 0.45 in assay [3] (setting [10]), -1.43 in assay [3] (setting [11]) and 0.87 in assay [3] (setting [12]). Besides, in assay [5], the fluorescence slope was -0.351 (inactive). Besides, the NADPH fluorescence slope in [6] was -9.5e-06 (inactive). In addition, the slope in assay [7] was 0.00529 (inactive). Further, in [8], the result was inactive.
For `N#CC1(P(=O)(c2ccccc2)c2ccccc2)CC1`, in assay [1], the cell count came out at 481. Further, the inhibition in assay [1] was -10.9% (inactive); in assay [2], -110% (inactive); in [4], 11.3% (inactive); in assay [9] it was 5.77% (inactive). In [2], the nuclei count came out at 143%. For the same compound, the z-score in [3] (setting [10]) is -0.778; in [3] (setting [11]), -0.637; in [3] (setting [12]), -0.322. Also, the fluorescence slope in assay [5] was -0.546 (inactive). The NADPH fluorescence slope in assay [6] is -5.6e-05 (inactive). Besides, the slope in [7] was 0.00538 (inactive). In addition, the result in [8] was inactive.
On to `CCOc1cccc(-c2nnc3sc(-c4cc(OC)c(OC)c(OC)c4)nn23)c1`, for which the cell count in [1] was 647. Moreover, the inhibition was -9.1% (inactive) in [1], -15.9% (inactive) in assay [2], -15% (inactive) in [4] and 6.41% (inactive) in assay [9]. In assay [2], this compound came in with a nuclei count of 171%. The z-score in assay [3] (setting [10]) was 1.15; in assay [3] (setting [11]) it was 0.91; in assay [3] (setting [12]), -0.181. The fluorescence slope in [5] was -0.39 (inactive). Moreover, in [6], the NADPH fluorescence slope is -0.000117 (inactive). The slope in [7] was 0.00923 (inactive). Moreover, the compound was called inactive in assay [8].
For the compound `N#CC1=C(N)NC(SCc2ccc(Cl)cc2)=C(C#N)C12CCCCC2`, the cell count in [1] stood at 630. In addition, the inhibition was -23% (inactive) in [1], 44.1% (inactive) in assay [2], 1.04% (inactive) in [4] and 18.9% (inactive) in assay [9]. In addition, the nuclei count in [2] was 180%. Besides, the z-score was 0.0253 in assay [3] (setting [10]), -0.669 in assay [3] (setting [11]) and 0.519 in [3] (setting [12]). For the same compound, in [5], the fluorescence slope was -0.409 (inactive). In addition, in assay [6], the NADPH fluorescence slope was -5.9e-05 (inactive). Moreover, in assay [7], the slope is 0.00372 (inactive). For the same compound, the compound was classed as inactive in [8].
Take `CC(Sc1nc(N2CCCCC2)c2c(c1C#N)CCCC2)C(=O)O` (stereo unspecified): the cell count in assay [1] came out at 624. For the same compound, the inhibition in assay [1] was 4.5% (inactive); in assay [2], -96.1% (inactive); in assay [4] it was 9.82% (inactive); in assay [9] it was -8.39% (inactive). Also, the nuclei count in assay [2] was determined as 161%. In addition, the z-score in assay [3] (setting [10]) was -0.692; in assay [3] (setting [11]), 0.635; in assay [3] (setting [12]) it was -1.09. In [5], the fluorescence slope is -0.301 (inactive). In addition, the NADPH fluorescence slope in assay [6] was 1.2e-06 (inactive). Also, the slope in [7] is 0.00467 (inactive). The result in assay [8] was inactive.
As to `CC1(C)CC(=O)C2=C(C1)N(Cc1ccco1)C(=O)C2(O)C(F)(F)F` (stereo unspecified), in assay [1], the cell count came to 502. The inhibition was -2.4% (inactive) in assay [1], -124% (inactive) in assay [2], -12.3% (inactive) in [4] and 20.3% (inactive) in assay [9]. The same compound had a nuclei count in assay [2] of 132%. The z-score was -0.0541 in [3] (setting [10]), -0.87 in assay [3] (setting [11]) and -0.763 in assay [3] (setting [12]). Besides, the fluorescence slope in [5] is -0.467 (inactive). The NADPH fluorescence slope in assay [6] was -6.1e-05 (inactive). Further, the slope in assay [7] was 0.00641 (inactive). The compound was classed as inactive in [8].
For `O=C(Nc1ccc2c(c1)OCCO2)c1ccc(Br)o1`, in assay [1], the cell count was 587. For the same compound, the inhibition was 3.2% (inactive) in assay [1], 6.1% (inactive) in assay [2], -1.75% (inactive) in assay [4] and 12.8% (inactive) in assay [9]. In addition, the nuclei count in assay [2] turned out to be 143%. Moreover, the z-score was 0.114 in assay [3] (setting [10]), -1.76 in assay [3] (setting [11]) and -1.37 in [3] (setting [12]). Besides, in assay [5], the fluorescence slope was -0.295 (inactive). Besides, in assay [6], the NADPH fluorescence slope was -8.8e-06 (inactive). Besides, the slope in [7] was 0.00481 (inactive). The outcome in assay [8] was inactive.
As for `CCN1CC=C2C(C#N)=C(N)C(C#N)(C#N)[C@H](c3cccc(OC)c3OC)[C@H]2C1`, the cell count in assay [1] amounted to 560. The inhibition is -11.4% (inactive) in [1], 26.9% (inactive) in assay [2], -3.95% (inactive) in assay [4] and -15.5% (inactive) in assay [9]. In assay [2], this compound had a nuclei count of 113%. The results for the z-score in assay [3] (setting [10]), in assay [3] (setting [11]) and in assay [3] (setting [12]) were 1.15, 1.25 and -1.6, respectively. The fluorescence slope in assay [5] was -0.449 (inactive). Besides, in assay [6], the NADPH fluorescence slope was -6e-06 (inactive). For the same compound, the slope in [7] is -4.3e-17 (inactive). Moreover, the compound was called inactive in assay [8].
For the compound `COC(=O)CN1C2(C#N)CCCCC2CC2CCCCC21C#N` (stereo unspecified), the cell count in [1] is 420. The inhibition in assay [1] is -8.8% (inactive); in assay [2], -128% (inactive); in assay [4], 3.66% (inactive); in [9], 45.5% (inactive). The nuclei count in assay [2] stood at 153%. For the same compound, the z-score in assay [3] (setting [10]) was -0.336; in assay [3] (setting [11]) it was -0.947; in [3] (setting [12]) it was -0.0966. For the same compound, in assay [5], the fluorescence slope was -0.504 (inactive). Besides, in assay [6], the NADPH fluorescence slope was -9.5e-05 (inactive). Also, the slope in assay [7] was 0.00451 (inactive). In addition, the result in [8] was inactive.
